DENV2 CPE rescue: inhibitors of DENV2 cytopathic effect, primary screen, cell-based, plate reader, single concentration; DENV2-infected cells, cytopathic effect rescue; CPE inhibition, % at 9.99 µM; hit rate 1.7% among 350,000; in the data active = CPE inhibition above about 20%, passing the limit was not always enough; tested in BHK-21 cells;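 also: 0% = median of neutral control wells and 100% = median of positive control wells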
Cneo AK release: Cryptococcus neoformans cell lysis inducers, primary screen, AK release luminescence, single concentration | C. neoformans lysis, adenylate kinase release luminescence, 4 h; normalised: neutral wells 0, clomiphene wells 100 | lysis activity, % at 15 µM | hit rate 0.2% among 360,000;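 active = mean lysis activity across replicates of at least 80%, whatever share of replicates individually reach that level; inactive = mean lysis activity below 80%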
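Test system: log-phase Cryptococcus neoformans yeast cells. Input: 5 × 10^6 yeast cells/mL. Medium: fresh YPD growth medium. Doses: single dose. Incubation: static 4 h at 37 °C with compound, 1 h detection. Measured by: luminescent adenylate kinase detection reagent. Read-out: signal increase indicating cell lysis. Benchmarks: Clomiphene.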
E-selectin induc: E-selectin induction in HUVECs, primary screen, imaging, HUVEC, immunofluorescence imaging, single point. normalized: neutral wells 0, TNF-alpha wells 100. activation, % at 7.58 µM. hit rate 0.37% among 260,000. AID 686992, 2013;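 active = mean E-selectin-positive cell signal at least 10% of the positive control, reached in at least 60% of replicates, without over 20% cell loss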
Target sequence (P16581 whole entry, looked up): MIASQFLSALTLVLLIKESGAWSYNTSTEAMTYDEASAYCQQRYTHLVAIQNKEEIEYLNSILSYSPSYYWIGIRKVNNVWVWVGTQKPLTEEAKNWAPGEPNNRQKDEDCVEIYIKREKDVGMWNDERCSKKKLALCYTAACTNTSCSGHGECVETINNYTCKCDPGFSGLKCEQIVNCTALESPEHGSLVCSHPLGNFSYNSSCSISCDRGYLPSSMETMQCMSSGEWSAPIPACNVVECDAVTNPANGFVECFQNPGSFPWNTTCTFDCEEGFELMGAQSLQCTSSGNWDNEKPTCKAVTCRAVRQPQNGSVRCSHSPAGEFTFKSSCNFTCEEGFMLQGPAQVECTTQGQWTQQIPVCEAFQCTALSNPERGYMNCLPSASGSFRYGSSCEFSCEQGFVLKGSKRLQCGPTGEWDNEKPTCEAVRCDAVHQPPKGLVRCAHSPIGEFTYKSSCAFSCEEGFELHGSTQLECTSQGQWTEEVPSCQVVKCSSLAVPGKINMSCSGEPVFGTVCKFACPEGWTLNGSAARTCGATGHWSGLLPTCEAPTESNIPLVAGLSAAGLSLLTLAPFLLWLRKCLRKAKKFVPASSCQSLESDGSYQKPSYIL
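material = human umbilical vein endothelial cells (HUVEC), E-selectin induction | quantity = 3,000 cells/well | medium = EGM-2 growth medium on 0.1% gelatin-coated wells | technique = immunofluorescence imaging | read-out basis = % PE-positive cells | control set = TNF-alpha positive control, DMSO neutral control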
Ecoli rRNA inh: reduced GFP signal of wild-type E. coli, primary screen, bacterial rRNA inhibitor project, GFP/RFP fluorescence, OD600, single point; AID 720706, 2013; GFP signal change (wild-type ribosome), % (no concentration beside the values); E. coli WT GFP vs humanized-ribosome RFP mutants, 24 h; active compounds read low; DMSO median 0, no signal -100; hit rate 1.6% among 350,000;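 active = significant combined selectivity score with lowered wild-type GFP, culture density cut under 30%, mutant RFP and density less affected; inactive = any of these conditions unmet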
miR122 inh: miR-122 Renilla sensor signal increase in Huh7, primary screen, miR-122 inhibitor project, cell-based, single point, plate reader; hit rate 0.3% among 340,000; activation (reporter increase), % at 12.5 µM; Huh7 miR-122 Renilla luciferase sensor, 48 h; neutral wells = 0, positive control = 100;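 active = mean replicate activation score at least 90 and every replicate individually at or above 90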;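 also: higher luciferase means less miR-122 activity so hits act as miR-122 inhibitors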
Active calls of the source: *; u = inconclusive; x = no result shown; [ ] = another dose, or the depositor's remark. Hits are enriched below; roughly 3.1% of the tested compounds scored in any of these assays.

SMILES	DENV2 CPE rescue	Cneo AK release	E-selectin induc	Ecoli rRNA inh	miR122 inh
Cc1noc(C)c1S(=O)(=O)Nc1ccc2c(c1)C(=O)N([C@@H](C)CO)C[C@H](C)[C@H](CN(C)S(=O)(=O)c1ccccc1)OCCCC[C@@H](C)O2	-12.4	0.4	-0.1	1.5	21.2[16.7 µM]
CCS(=O)(=O)N1CCCCN2[C@@H](CO)[C@@H](c3ccc(-c4ccc(C#N)cc4)cc3)[C@@H]2C1	45.4*	-0.2	-0.3	-16.1	47.7[16.7 µM]
CCCNC(=O)Nc1ccc2c(c1)C(=O)N(C)C[C@H](OC)[C@H](C)CN(CCC(F)(F)F)[C@H](C)CO2	x	x	-0.3	-1.8	7.2[16.7 µM]
COc1ccc(Cl)cc1C(=O)NC(=S)Nc1ccccc1N1CCOCC1	14.4	-8.5	-0.3	-7.1	x
Cc1ccc(S(=O)(=O)Nc2ccc3c(c2)C(=O)N([C@@H](C)CO)C[C@@H](C)[C@H](CN(C)C(=O)Nc2ccc(C(F)(F)F)cc2)OCCCC[C@@H](C)O3)cc1	u	1.7	0.1	6.4	0.1[16.7 µM]
COc1ccc(Nc2nc(C)cc(C)c2C(N)=O)cc1	x	-2.0	x	x	-0.7
Cc1cccc(N(C(=O)Cn2nnc3ccccc32)C(C(=O)NC(C)(C)C)c2ccsc2)c1 (stereo not drawn)	23.6*	2.4	x	2.1	-2.4
C[C@H]1CN([C@@H](C)CO)C(=O)c2cc(C#CC3CC3)cnc2O[C@@H]1CN(C)C	69.1*	-4.8	-0.4	-2.6	-7.0[16.7 µM]
CNc1ccc(C=C2C=Cc3ccccc32)cc1	-2.4	x	0.8	-19.5*	0.7
COC(=O)C(NC(C)=O)(Nc1nc(C)cs1)C(F)(F)F (stereo not drawn)	x	1.8	x	x	3.8
COc1ccc(-c2nn(-c3ccccc3)cc2C(=O)O)cc1OC	4.8	-0.3	x	3.2	-7.1
COc1ccc(NC(=O)N(C)C[C@H]2OCc3cn(nn3)CCCC(=O)N([C@H](C)CO)C[C@H]2C)c(OC)c1	x	x	0.2	0.9	0.8[16.7 µM]
COc1ccc(C(=O)Cn2nnc(-c3ccccc3F)n2)cc1	12.8	-3.4	x	-30.6*	-2.9
Clc1cccc(Cc2c(-c3cccc(Cl)c3)nc3ccc(Br)cn23)c1	-5.5	0.0	-0.5	-23.4*	1.2
CCCC#Cc1ccc([C@@H]2[C@@H](CO)N3C(=O)CN(C(=O)Nc4ccccc4)C[C@H]23)cc1	x	x	x	1.6	x
CN(C)CC(=O)Nc1ccc2c(c1)[C@@H]1C[C@@H](CC(=O)NCc3ccccc3)O[C@@H](CO)[C@@H]1O2	-3.0	1.3	-0.6	3.2	0.3[16.7 µM]
COc1ccccc1Cn1c(=S)[nH]c2ccccc2c1=O	1.3	0.5	1.5	-28.1*	x
CN(CC(=O)Nc1ccc(Br)cc1)Cc1ccccc1	-5.7	-2.5	97.4*	-18.2	17.0
Cc1ccc(N2CC(C(=O)Nc3nccs3)CC2=O)cc1Cl (stereo not drawn)	x	2.6	x	x	95.9*
CCC(=O)N1CC2(C1)[C@@H](c1ccc(-c3cccc(C)c3)cc1)[C@@H](CO)N2S(C)(=O)=O	27.2*	x	0.1	-2.5	x
COc1cccc(CNC(=O)C[C@H]2C=C[C@H](NC(=O)C3CCOCC3)[C@@H](CO)O2)c1	20.8*	5.3	0.0	4.1	x
CNC(=S)SCCOc1ccccc1	-0.6	x	6.6	5.6	x

High-throughput results (PubChem BioAssay)
